Measured values as given in article PMC7312786 (Biochemistry, 2018).
Several values for one entry are separate records, joined by “and”; a condition that tells them apart may be missing. Equal values may be shown once.

Legend:
hpol η = target: T1, hpol η (Homo sapiens, UniProt Q9Y253); experiment: Fluorescence-based DNA polymerase activity assay, hpol η; format: biochemical; details: 20 μM PNR-7-02; mean (±SD), three experiments
T1 sequence (Q9Y253 1-437): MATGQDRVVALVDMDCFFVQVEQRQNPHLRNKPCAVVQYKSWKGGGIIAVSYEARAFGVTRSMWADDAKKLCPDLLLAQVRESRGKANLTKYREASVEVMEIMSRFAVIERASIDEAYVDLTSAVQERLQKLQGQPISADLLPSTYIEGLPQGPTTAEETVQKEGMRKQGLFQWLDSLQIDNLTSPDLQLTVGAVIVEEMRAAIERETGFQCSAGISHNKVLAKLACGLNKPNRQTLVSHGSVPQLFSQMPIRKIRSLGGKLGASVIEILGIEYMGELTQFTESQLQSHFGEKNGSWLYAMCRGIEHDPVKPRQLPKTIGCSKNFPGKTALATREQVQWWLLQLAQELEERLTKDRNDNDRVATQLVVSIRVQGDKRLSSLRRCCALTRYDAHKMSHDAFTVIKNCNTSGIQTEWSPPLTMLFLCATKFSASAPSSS

[1] = tested on: hpol η-deficient HAP-1 cells; experiment: Cell viability; format: cell-based, human
Summary of the method: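 HAP-1 parental or CRISPR hpol η-null cells in IMDM with 10% FBS and 1% antibiotic/antimycotic, passage 8–10, seeded 5000 cells/well. Next day: CDDP 0–100 μM alone or with 0.1 or 1 μM test compound, 48 h. Cells washed twice in DPBS, then 2 μM Calcein-AM for 30 min at 25 °C; fluorescence ex 490/em 520 nm. Viability as % of untreated. […] Combination index by Chou–Talalay.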

OVCAR3 cells = experiment: Combined treatment of OVCAR3 cells with CDDP and PNR-7-02; format: cell-based, human
hpol θ = target: T2, hpol θ (Homo sapiens, UniProt O75417); experiment: Fluorescence-based pol activity assay, hpol θ; format: biochemical; details: 20 μM PNR-7-02; mean (±SD)
T2 sequence (O75417 1792-2590): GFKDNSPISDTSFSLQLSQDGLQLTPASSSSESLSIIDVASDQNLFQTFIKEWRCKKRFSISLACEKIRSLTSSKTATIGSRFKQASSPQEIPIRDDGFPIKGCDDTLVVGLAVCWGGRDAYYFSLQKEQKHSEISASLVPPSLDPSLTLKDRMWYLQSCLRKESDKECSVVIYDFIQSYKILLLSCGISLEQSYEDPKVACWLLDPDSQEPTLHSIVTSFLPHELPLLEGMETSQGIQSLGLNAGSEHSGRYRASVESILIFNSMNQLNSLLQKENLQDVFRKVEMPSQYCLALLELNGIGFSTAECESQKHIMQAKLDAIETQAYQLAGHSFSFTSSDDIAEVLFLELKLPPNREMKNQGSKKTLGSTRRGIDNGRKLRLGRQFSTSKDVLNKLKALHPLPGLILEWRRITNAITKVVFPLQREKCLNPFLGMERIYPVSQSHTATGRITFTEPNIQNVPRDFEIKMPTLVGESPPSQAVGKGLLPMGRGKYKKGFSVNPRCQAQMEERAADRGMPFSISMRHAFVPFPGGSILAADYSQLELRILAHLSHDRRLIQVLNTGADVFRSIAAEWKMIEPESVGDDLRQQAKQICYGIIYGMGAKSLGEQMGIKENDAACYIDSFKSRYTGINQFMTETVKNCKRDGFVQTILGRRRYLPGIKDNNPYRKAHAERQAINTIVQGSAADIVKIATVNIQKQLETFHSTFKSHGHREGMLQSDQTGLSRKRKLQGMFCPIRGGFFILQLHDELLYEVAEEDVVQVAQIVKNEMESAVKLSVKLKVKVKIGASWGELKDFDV

hpol ε = target: T3, hpol ε (Homo sapiens, UniProt Q07864, D275A/E277A); experiment: Fluorescence-based pol activity assay, hpol ε; format: biochemical
T3 sequence (Q07864 1-1189 D275A/E277A limits assumed): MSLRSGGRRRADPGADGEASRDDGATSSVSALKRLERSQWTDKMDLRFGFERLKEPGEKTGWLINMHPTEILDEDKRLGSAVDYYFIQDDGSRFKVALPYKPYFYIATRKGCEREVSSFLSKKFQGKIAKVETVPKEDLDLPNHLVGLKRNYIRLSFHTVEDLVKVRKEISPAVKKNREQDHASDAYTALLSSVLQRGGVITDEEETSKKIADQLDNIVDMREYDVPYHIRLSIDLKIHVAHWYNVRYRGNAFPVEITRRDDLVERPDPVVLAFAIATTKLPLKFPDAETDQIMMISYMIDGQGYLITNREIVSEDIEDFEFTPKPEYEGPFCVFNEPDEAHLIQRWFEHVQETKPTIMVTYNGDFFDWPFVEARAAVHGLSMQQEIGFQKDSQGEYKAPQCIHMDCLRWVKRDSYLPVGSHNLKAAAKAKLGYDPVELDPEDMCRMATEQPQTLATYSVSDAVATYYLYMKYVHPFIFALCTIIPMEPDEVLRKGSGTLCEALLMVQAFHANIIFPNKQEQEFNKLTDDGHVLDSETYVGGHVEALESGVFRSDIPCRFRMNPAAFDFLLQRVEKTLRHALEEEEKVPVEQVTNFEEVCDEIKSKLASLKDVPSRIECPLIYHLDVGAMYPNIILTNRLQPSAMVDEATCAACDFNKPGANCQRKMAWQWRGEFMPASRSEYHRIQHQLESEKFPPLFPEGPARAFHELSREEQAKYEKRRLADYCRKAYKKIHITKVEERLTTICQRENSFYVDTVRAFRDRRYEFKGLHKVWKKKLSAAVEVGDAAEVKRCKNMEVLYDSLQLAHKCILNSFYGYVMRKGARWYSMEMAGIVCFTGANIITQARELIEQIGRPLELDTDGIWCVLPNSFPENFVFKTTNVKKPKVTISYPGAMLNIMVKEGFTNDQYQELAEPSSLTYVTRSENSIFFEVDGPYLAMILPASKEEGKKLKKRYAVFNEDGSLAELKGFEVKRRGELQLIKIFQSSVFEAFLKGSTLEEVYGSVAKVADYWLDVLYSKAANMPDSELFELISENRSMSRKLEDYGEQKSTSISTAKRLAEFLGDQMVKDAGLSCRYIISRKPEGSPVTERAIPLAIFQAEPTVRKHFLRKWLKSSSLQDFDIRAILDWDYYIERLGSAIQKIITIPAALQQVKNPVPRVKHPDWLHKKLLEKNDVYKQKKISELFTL

SMILES: O=C1NC(=S)NC(=O)C1=Cc1cn(Cc2ccc3ccccc3c2)c2ccc(Cl)cc12 [PNR-7-02, 5-((5-chloro-1-(naphthalen-2-ylmethyl)-1H-indol-3-yl)methylene)-2-thioxodihydropyrimidine-4,6-(1H,5H)-dione]
- Pol activity relative to DMSO control, hpol η (hpol η): 4.4 (±3.8) % and < 5%
- Effect of adding PNR-7-02 on toxicity of CDDP ([1]; hpol η-deficient cells): does not have a notable effect
- Combination index with CDDP ([1]; hpol η-deficient cells, 0.1 μM PNR-7-02): 1.02
- Combination index with CDDP ([1]; hpol η-deficient cells, 1 μM PNR-7-02): 0.90
- EC50 ([1]; read-out: EC50, cell viability, PNR-7-02 alone, hpol η-deficient HAP-1, 48 h): 5.6 µM
- Combination index (CI) with CDDP (OVCAR3 cells): 0.4
- Pol activity relative to DMSO control, hpol θ (hpol θ): 86 (±1) %
- Pol activity relative to DMSO control, hpol ε (hpol ε; 20 μM PNR-7-02, mean (±SD)): 32 (±5) %
- Specificity for hpol η over replicative pols (hpol ε) (hpol ε; from activity at 20 μM PNR-7-02): 5–10 fold
